Laboratory results as given in ChEMBL document CHEMBL1127780, “Synthesis of a photoaffinity taxol analogue and its use in labeling tubulin” (J Med Chem, 1994).
“And” between values parts separate entries of the source, which are not always exact repeats. Equal values may be shown once.

Tests used:
[1] = The ratio of AzT-taxol/tubulin covalently bound after irradiation at initial ratio of 0.5
How it was run: (§1)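 Tubulin (5 μM) with [3H]AzB-taxol at varied initial ratios, 20 min at 37 °C in Pipes/EGTA/MgSO4/DTT/GTP buffer pH 6.9, then irradiated 20 min at 300 nm. Centrifuged at 40000g, 10 min, 37 °C. Pellet washed repeatedly with 50% ethanol, dissolved in 0.1 M NaOH. Covalent mol/mol from radioactivity and protein.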

Tubulin (Bos taurus) [2] = test: The incorporation of [3H]AzB-taxol into tubulin was evaluated after irradiation with 350 nM lamp
Tubulin (Bos taurus) [3] = test: The photoincorporation of [3H]AzB-taxol into tubulin was evaluated from polymerized tubulin
Tubulin (Bos taurus) [4] = test: The photoincorporation of [3H]AzB-taxol into tubulin was evaluated by preirradiation of the compound
Tubulin (Bos taurus) [5] = test: The photoincorporation of [3H]AzB-taxol into tubulin was evaluated from unpolymerized tubulin on ice
Tubulin (Bos taurus) [6] = test: The inhibition of photoincorporation of AzB-taxol into tubulin was evaluated in the presence of 7.5 uM of taxol; Complete inhibition
Tubulin (Bos taurus) [7] = test: The photoincorporation of [3H]AzB-taxol into tubulin was evaluated by incubation in dark
[8] = The ratio of AzT-taxol/tubulin noncovalently bound […] at initial ratio of 2.0
How it was run: (§2)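 Noncovalent binding without irradiation: 5 μM tubulin with varied [3H]AzB-taxol, 20 min at 37 °C. Centrifuged at 40000g; pellets washed with buffer, recentrifuged and dissolved in 0.1 M NaOH. Bound mol/mol from protein and radioactivity.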

[9] = The ratio of AzT-taxol/tubulin covalently bound after irradiation at initial ratio of 3.0; how it was run: as §1
[10] = The ratio of AzT-taxol/tubulin covalently bound after irradiation at initial ratio of 4.0; how it was run: as §1
[11] = molecular target: Tubulin beta chain (Sus scrofa) (UniProt P02554); test: The photoincorporation of [3H]-AzB-taxol into beta-subunit of tubulin was evaluated at initial ratio of 1.0
[12] = molecular target: Tubulin alpha chain (Sus scrofa) (UniProt P02550); test: The photoincorporation of [3H]AzB-taxol into alpha-subunit of tubulin was evaluated at initial ratio of 0.5
How it was run: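 Tubulin (5 μM) with [3H]AzB-taxol at the stated initial ratio, 20 min at 37 °C, then irradiated 20 min at 300 nm. Ethanol-washed precipitate run on SDS-PAGE (7.5% running gel, 3% stacking gel) and stained with Coomassie. α- and β-bands excised, dissolved in 30% H2O2 at 65 °C and counted; results are % of incorporation per subunit, n = 2–3 experiments.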

[13] = The ratio of AzT-taxol/tubulin noncovalently bound […] at initial ratio of 3.0; how it was run: as §2
[14] = The ratio of AzT-taxol/tubulin noncovalently bound after irradiation at initial ratio of 0.5; details: in the assay text read “before irradiation” for “after irradiation”; how it was run: as §2
Tubulin (Bos taurus) [15] = test: The incorporation of [3H]AzB-taxol into tubulin was evaluated after irradiation with 300 nM lamp
[16] = The ratio of AzT-taxol/tubulin covalently bound after irradiation at initial ratio of 2.0; how it was run: as §1
[17] = The ratio of AzT-taxol/tubulin covalently bound after irradiation at initial ratio of 1.0; how it was run: as §1
[18] = The ratio of […]/tubulin noncovalently bound […] at initial ratio of 4.0; how it was run: as §2
Tubulin (Bos taurus) [19] = test: The incorporation of [3H]AzB-taxol into tubulin was evaluated after irradiation with 254 nM lamp
Tubulin (Bos taurus) [20] = test: The photoincorporation of [3H]AzB-taxol into tubulin was evaluated from tubulin in 8M urea
[21] = test system: Tubulin alpha chain (Bos taurus); test: The photoincorporation of [3H]AzB-taxol into alpha-subunit of tubulin was evaluated at initial ratio of 1.0
[22] = molecular target: Tubulin beta chain (Sus scrofa) (UniProt P02554); test: The photoincorporation of [3H]AzB-taxol into beta-subunit of tubulin was evaluated at initial ratio of 0.5
[23] = The ratio of […]/tubulin noncovalently bound […] at initial ratio of 1.0; how it was run: as §2

Sequence of Tubulin beta chain (Sus scrofa) (P02554 whole entry, looked up): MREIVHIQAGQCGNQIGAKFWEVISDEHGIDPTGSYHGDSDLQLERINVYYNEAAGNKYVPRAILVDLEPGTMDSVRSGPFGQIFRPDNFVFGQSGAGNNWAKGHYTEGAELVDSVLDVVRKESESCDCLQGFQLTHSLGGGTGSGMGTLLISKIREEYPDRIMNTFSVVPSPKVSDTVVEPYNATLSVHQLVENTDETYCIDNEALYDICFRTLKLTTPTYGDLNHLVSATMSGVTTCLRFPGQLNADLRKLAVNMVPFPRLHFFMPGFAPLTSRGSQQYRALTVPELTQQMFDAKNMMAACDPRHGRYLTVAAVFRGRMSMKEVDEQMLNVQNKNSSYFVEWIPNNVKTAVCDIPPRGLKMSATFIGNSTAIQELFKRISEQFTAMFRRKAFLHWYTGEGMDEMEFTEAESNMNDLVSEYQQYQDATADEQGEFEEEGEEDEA
Sequence of Tubulin alpha chain (Sus scrofa) (P02550 whole entry, looked up): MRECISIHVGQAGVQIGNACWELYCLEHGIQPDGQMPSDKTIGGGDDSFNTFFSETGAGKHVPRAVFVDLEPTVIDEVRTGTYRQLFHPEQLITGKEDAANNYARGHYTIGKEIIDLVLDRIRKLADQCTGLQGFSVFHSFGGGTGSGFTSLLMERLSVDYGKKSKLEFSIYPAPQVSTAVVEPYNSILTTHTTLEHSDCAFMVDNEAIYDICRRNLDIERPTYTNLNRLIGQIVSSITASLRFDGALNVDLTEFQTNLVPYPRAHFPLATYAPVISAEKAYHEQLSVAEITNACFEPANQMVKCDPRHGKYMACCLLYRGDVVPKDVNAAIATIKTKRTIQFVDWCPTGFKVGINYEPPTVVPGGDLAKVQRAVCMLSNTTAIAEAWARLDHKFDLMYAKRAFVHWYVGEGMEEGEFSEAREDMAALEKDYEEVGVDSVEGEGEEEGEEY

Ratio [1]: 0.13 | Amount incorporated (M (M of tubulin)-1) (Tubulin (Bos taurus) [2]): 0.025 | Amount incorporated (M (M of tubulin)-1) (Tubulin (Bos taurus) [3]): 0.15 | Amount incorporated (M (M of tubulin)-1) (Tubulin (Bos taurus) [4]): 0.016 | Amount incorporated (M (M of tubulin)-1) (Tubulin (Bos taurus) [5]): 0.03 | Incorporated (Tubulin (Bos taurus) [6]): Complete inhibition | Amount incorporated (M (M of tubulin)-1) (Tubulin (Bos taurus) [7]): 0.008 | Ratio [8]: 1.22 | Ratio [9]: 0.23 | Ratio [10]: 0.24 | Incorporated [11]: 86% | Incorporated [12]: 20% and 19% | Ratio [13]: 1.2 | Ratio [14]: 0.5 | Amount incorporated (M (M of tubulin)-1) (Tubulin (Bos taurus) [15]): 0.12 | Ratio [16]: 0.23 | Ratio [17]: 0.17 | Ratio [18]: 1.19 | Amount incorporated (M (M of tubulin)-1) (Tubulin (Bos taurus) [19]): 0.13 | Amount incorporated (M (M of tubulin)-1) (Tubulin (Bos taurus) [20]): 0.015 | Incorporated [21]: 14% | Incorporated [22]: 80% and 81% | Ratio [23]: 0.85
SMILES: CC(=O)O[C@H]1C(=O)[C@@]2(C)C([C@H](OC(=O)c3ccccc3)[C@]3(O)C[C@H](OC(=O)[C@H](O)C(NC(=O)c4ccc(N=[N+]=[N-])cc4)c4ccccc4)C(C)=C1C3(C)C)[C@]1(OC(C)=O)CO[C@@H]1C[C@@H]2O (stereo partly drawn)
